# Results of several laboratories.
# Each line is one published result; the experiments were not run side by side.
# Observed: microbial growth
Structure (SMILES),organism,assay,test system,setting,MIC
Oc1c(F)cc(-c2nc(-c3ccc(Oc4ccc(C(F)(F)F)cc4)cc3)no2)cc1F,Clostridioides difficile,broth dilution,ATCC43255,48 h,2 to 4 µg/mL
Cc1ccc(C)n1-c1ccc(-c2nnc(-c3ccccc3Cl)[nH]2)cc1,Saccharomyces cerevisiae,broth dilution,ATCC9763,,8 µg/mL
Oc1ccc(-c2nc(-c3ccc(Oc4ccc(I)cc4)cc3)no2)cc1,Clostridioides difficile,broth dilution,ATCC43255,48 h,8 to 128 µg/mL
CNc1ccc(-c2nc(-c3ccc(Oc4ccccc4)cc3)no2)cc1,Clostridioides difficile,broth dilution,,48 h,8 µg/mL
Cc1cc(=O)[nH]n1C(=O)c1ccc(-n2c(C)ccc2C)cc1,Saccharomyces cerevisiae,broth dilution,ATCC9763,,250 µg/mL
Oc1ccc(-c2nc(-c3ccc(Oc4ccc(C(F)(F)F)cc4)cc3)no2)cc1F,Clostridioides difficile,broth dilution,ATCC43255,48 h,2 to 4 µg/mL
CC(C)(C)C(=O)C(Oc1ccc(Cl)cc1)n1ccnc1 (centres unmarked),Saccharomyces cerevisiae,,,,20 to 25 µM
Oc1ccc(-c2nc(-c3ccc(Oc4ccccc4)cc3)no2)cc1,Clostridioides difficile,broth dilution,,48 h,6 µg/mL
C/C=C/C/C=C/CCC(=O)[C@H]1O[C@H]1C(N)=O,Saccharomyces cerevisiae,,,,10 to 12 µM
O=C(O)COc1ccc(Oc2ccc(-c3noc(-c4ccc(O)cc4)n3)cc2)cc1,Clostridioides difficile,broth dilution,,48 h,50 µg/mL
Cc1ccc(C)n1-c1ccc(C(=O)NNC=O)cc1,Saccharomyces cerevisiae,broth dilution,ATCC9763,,250 µg/mL
CC(CN)c1ccc(Oc2ccc(-c3noc(-c4ccc(O)cc4)n3)cc2)cc1.Cl (racemic),Clostridioides difficile,broth dilution,,48 h,16 µg/mL
CC[C@@H]([C@H](C)O)n1ncn(-c2ccc(N3CCN(c4ccc(OC[C@@H]5CO[C@@](Cn6cncn6)(c6ccc(F)cc6F)C5)cc4)CC3)cc2)c1=O,Saccharomyces cerevisiae,,BY4743,72 h,< 0.3 µM
Cc1ccc(C)n1-c1ccc(-c2nnc(-c3cccc([N+](=O)[O-])c3)[nH]2)cc1,Saccharomyces cerevisiae,broth dilution,ATCC9763,,31.2 µg/mL
Cl.NCc1ccc(Oc2ccc(-c3noc(-c4ccc(O)cc4)n3)cc2)cc1,Clostridioides difficile,broth dilution,,48 h,6 µg/mL
Cc1cc(C)n(C(=O)c2ccc(-n3c(C)ccc3C)cc2)n1,Saccharomyces cerevisiae,broth dilution,ATCC9763,,> 500 µg/mL
OC(Cn1cncn1)(Cn1cncn1)c1ccc(F)cc1F,Saccharomyces cerevisiae,,,,4 µg/mL
